OX1R antag-1: antagonists of human orexin 1 receptor (OX1R). Orexin/Hypocretin receptor type 1 (Homo sapiens), O43613. 1.8% of 330,000 active. OX1R-expressing cells, FRET antagonist read-out. inhibition, % at 6.6 µM; in the data active = inhibition mostly above about 38%, no sharp cut-off; inactive = mostly below about 40%;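 note: 0% = agonist challenge alone and 100% = reference antagonist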
GPR7 antag: GPR7 receptor antagonists, primary screen, cell-based, fluorescence, single concentration; 1.1% of 290,000 active; GPR7-expressing cells, fluorescence antagonist assay; AID 1861, 2009; Neuropeptides B/W receptor type 1 (Homo sapiens), P48145; inhibition, % at 4.4 µM; in the data active = inhibition above about 16%, passing the limit was not always enough;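 note: cells stimulated with the agonist NPW; 0% = agonist with vehicle and 100% = vehicle without agonist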
Target sequence (P48145 whole entry, looked up): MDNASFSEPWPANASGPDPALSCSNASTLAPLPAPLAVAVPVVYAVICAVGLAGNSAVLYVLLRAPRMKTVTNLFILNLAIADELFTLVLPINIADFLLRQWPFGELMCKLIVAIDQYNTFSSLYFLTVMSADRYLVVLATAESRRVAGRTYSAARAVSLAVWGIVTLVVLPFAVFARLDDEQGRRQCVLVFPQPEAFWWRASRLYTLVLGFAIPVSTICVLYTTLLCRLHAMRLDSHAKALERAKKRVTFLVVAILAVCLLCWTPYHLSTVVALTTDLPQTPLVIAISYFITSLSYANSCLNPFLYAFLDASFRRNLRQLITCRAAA
OX1R antag-2: OX1R (HCRTR1) antagonists, primary screen, fluorescence, CHO/OX1R cells, Fluo-8 calcium, orexin A; 0.43% of 330,000 active; AID 434989, 2010; inhibition, % at 5 µM; Fluo-8 calcium fluorescence;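 active = inhibition above its plate's threshold, mean inhibition of all tested compounds on the plate plus 3 SD, cut at about 37% in these data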;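 note: 0% = orexin A challenge wells and 100% = SB-334867-A antagonist wells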
TAAR1 agonist: human TAAR1 agonists, primary screen, Fluo-8 calcium fluorescence, CHO RD-HGA16 cells. Trace amine-associated receptor 1 (Homo sapiens), Q96RJ0. vehicle wells 0%, saturating PEA agonist 100%. activation, % at 3 µM. 0.99% of 360,000 active. AID 624467, 2012;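 active = activation above the mean activation of all test compounds in the run plus 3 SD, cut at about 38% in these data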
Target sequence (Q96RJ0 whole entry, looked up): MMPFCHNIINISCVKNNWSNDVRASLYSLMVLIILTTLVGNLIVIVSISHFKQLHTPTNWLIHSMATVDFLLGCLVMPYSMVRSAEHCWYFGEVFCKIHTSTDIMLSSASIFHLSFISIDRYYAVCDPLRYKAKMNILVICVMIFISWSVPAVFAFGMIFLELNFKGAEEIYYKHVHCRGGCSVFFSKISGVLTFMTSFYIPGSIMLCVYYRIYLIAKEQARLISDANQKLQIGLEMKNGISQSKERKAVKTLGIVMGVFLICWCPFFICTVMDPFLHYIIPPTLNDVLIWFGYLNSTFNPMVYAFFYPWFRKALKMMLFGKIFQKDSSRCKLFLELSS
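Repeats: no replicates (n 1) | Material: CHO-derived RD-HGA16 cells with stable Gα16 and human TAAR1 | Technique: Kinetic Fluo-8 calcium fluorescence | Schedule: 17-24 h seeding, 75 min 37 °C dye, 30 min RT | Evaluation: % activation from peak over basal fluorescence ratio, DMSO-to-PEA scaled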
TAAR1 antagonist: human TAAR1 antagonists, primary screen, Fluo-8 calcium fluorescence, CHO RD-HGA16 cells. Trace amine-associated receptor 1 (Homo sapiens), Q96RJ0. antagonist. inhibition, % at 3 µM. 1.5% of 360,000 active;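 active = inhibition above a per-plate cutoff, the mean inhibition of test compounds on that plate plus 3 SD, cut at about 49% in these data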;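 note: 0% = DMSO plus EC80 beta-PEA response and 100% = DMSO alone without agonist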
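Material: CHO RD-HGA16 cells bearing hTAAR1; compound dosing: one-point dosing, 3 µM nominal final; schedule: dye loading 75 min at 37 °C, then 30 min room temperature; measured by: calcium fluorescence with Fluo-8; control set: vehicle and agonist controls; replication: n of 1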
CHO parental Ca: ATP-evoked calcium signal inhibitors, parental CHO, primary screen, counter-screen for OX1R antagonist project, cell-based, fluorescence, Fluo-8 calcium dye; parental CHO-K1, ATP-induced calcium, Fluo-8 fluorescence; inhibition, % at 5.6 µM; 0.63% of 330,000 active; AID 463079, 2010;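 active = inhibition above that plate's mean sample inhibition plus 3 SD, cut at about 26% in these data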;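 note: 0% = ATP-challenged DMSO wells and 100% = DMSO wells without ATP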
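Measured by: calcium-sensitive Fluo-8 fluorescence / Test system: CHO parental line / Controls: ATP-challenged DMSO wells low, unchallenged DMSO wells high / Measure: % inhibition / Compound: single nominal dose of 5.6 µM per compound / Replicates: single well per compound, no replicates / Reagent: ATP as calcium-mobilizing challenge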
OX1R Fluo8 conf: OX1R (HCRTR1) antagonists, confirmation, fluorescence, CHO/OX1R cells, Fluo-8 calcium, orexin A. shares compounds with OX1R antag-2. orexin A calcium Fluo-8 fluorescence. inhibition, % at 5 µM. 38% of 1,100 active. AID 492963, 2010; in the data active = inhibition above about 29%;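 note: 0% = agonist challenge alone and 100% = reference antagonist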
CHO Ca counter: ATP-evoked calcium inhibition in parental CHO, counter-screen for OX1R antagonist project, cell-based, fluorescence, CHO-K1, triplicate. shares compounds with OX1R antag-2. ATP-induced calcium, Fluo-8 fluorescence. inhibition, % at 5.6 µM. 9.3% of 1,100 active. AID 492965, 2010;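 active = inhibition above a per-plate limit, the mean inhibition of that plate's test compounds plus 3 SD, cut at about 25% in these data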;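 note: 0% = ATP challenge with DMSO and 100% = DMSO without ATP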
OX1R HTRF confirm: OX1R (HCRTR1) antagonists, confirmation, cell-based, HTRF; AID 492964, 2010; shares compounds with OX1R antag-1; 49% of 1,800 active; inhibition, % at 6.6 µM; OX1R-expressing cells, HTRF antagonist assay; in the data active = inhibition above about 55%;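 note: CHO cells expressing OX1R stimulated with orexin A at about EC80; 0% = agonist challenge alone and 100% = reference antagonist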
CHO-K1 HTRF: signal inhibition in parental CHO-K1 cells, counter-screen for OX1R antagonist project, cell-based, HTRF | inhibition, % at 6.6 µM | HTRF counterscreen | 48% of 1,800 active | shares compounds with OX1R antag-1; in the data active = inhibition above about 17%;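 note: 0% = agonist challenge with vehicle and 100% = vehicle alone without agonist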
Active calls of the source: *; . = not tested or not shown. Hits are enriched below; roughly 4.5% of the tested compounds scored in any of these assays.

SMILES	OX1R antag-1	GPR7 antag	OX1R antag-2	TAAR1 agonist	TAAR1 antagonist	CHO parental Ca	OX1R Fluo8 conf	CHO Ca counter	OX1R HTRF confirm	CHO-K1 HTRF
COC(=O)C1=C(C)N(Cc2ccc(C(F)(F)F)cc2)C(=NCc2ccc(C(F)(F)F)cc2)NC1c1cccc(F)c1 (configuration not stated)	.	.	.	18	25	.	.	.	.	.
CCOC(=O)c1ccc(S(=O)(=O)N2CCN(C3CC(=O)N(c4ccc(OC)cc4)C3=O)CC2)cc1 (configuration not stated)	.	.	.	8	4	.	.	.	.	.
O=C(N/N=C/c1c[nH]c2ccccc12)c1sc2ccccc2c1Cl	90*	-3	36	-1	15	-6	41*	4	63*	9
COc1ccc(OC)c(S(=O)(=O)Nc2ccc(Oc3ccccc3)cc2)c1	10	-16	45	27	27	13	9	9	.	.
Cc1cccc(OCC(=O)N/N=C\c2cn(C)c3ccccc23)c1	45*	0	30	-2	-2	1	5	7	38	3
COCOCCn1cc(CN2CCS(=O)(=O)N(Cc3ccc(-c4ccncc4)cc3)C(CC(C)C)C2=O)nn1 (configuration not stated)	.	.	.	6	18	.	.	.	.	.
COC(=O)C1=C(C)N(Cc2ccccc2C(F)(F)F)C(=NCc2ccc(OC)cc2)NC1c1cccc(Cl)c1 (configuration not stated)	.	.	.	11	-2	.	.	.	.	.
CC1=NN2C(=N)/C(=C\c3cc(C)n(-c4ccccc4)c3C)C(=O)N=C2S1	-3	-8	-30	-1	5	-9	.	.	.	.
O=C(Nc1cccc(C(=O)O)c1)/C(=C\c1ccccc1)NC(=O)c1ccco1	.	.	.	0	-2	.	.	.	.	.
Cc1cc(C)c2nc(NC(=O)CN3C(=O)NC4(CCCC4)C3=O)sc2c1	69*	.	30	5	-4	-12	18	-3	52	0
CC1=C(C(=O)OCc2ccc3c(c2)OCO3)C(c2cccc([N+](=O)[O-])c2)NC(=O)N1 (configuration not stated)	12	-3	25	9	28	0	5	-8	.	.
O=C(CCNC(=O)c1ccco1)NCCN1C(=O)S/C(=C\c2ccc(F)cc2)C1=O	47*	.	45*	7	15	-12	19	3	90*	24*
Cc1noc(C)c1COC(=O)c1ccc2c(c1)S(=O)(=O)c1ccccc1C2=O	111*	-9	59*	14	-1	-18	65*	-9	102*	17*
CN(/N=C/c1cc([N+](=O)[O-])ccc1O)c1ccccc1	73*	6	50*	7	17	-17	48*	-14	93*	-4
Cc1ccc(S(=O)(=O)N2CCN(S(C)(=O)=O)C2C)cc1 (configuration not stated)	18	.	-2	1	-7	3	.	.	.	.
Cc1cc(C)c2c(N)c(C(=O)N/N=C/c3cccs3)sc2n1	85*	-7	53*	1	-24	1	-2	-10	95*	7
O=C(CSc1ccc(Br)c2cccc(Cl)c12)Nc1ccc(S(=O)(=O)Nc2nccs2)cc1	97*	-19	80*	1	-16	1	74*	-3	90*	9
CC(C)(C)OC(=O)N1CCC[C@H]1C(=O)N1CCC[C@H]1C(=O)NCc1ccncc1	.	.	.	0	-11	.	.	.	.	.
COCCn1c(SCC(=O)N2CCCCC2)nc2c(c1=O)SCC2	9	-12	-19	-1	-12	-10	.	.	.	.
Cc1nc2ccc([N+](=O)[O-])cc2nc1C	112*	2	4	3	-27	-4	.	.	68*	81*
O=C(CCS(=O)(=O)c1cccc2nonc12)NCCc1ccccc1	87*	-13	-28	21	-11	-19	.	.	34	36*
COc1ccc(NC(=O)CSc2nc3sc(C)cc3c(=O)n2C)c(OC)c1	88*	-1	43*	-1	-5	-8	31*	-16	86*	-15
COC(=O)c1ccc2nc(-c3cccc(Br)c3)c(Cc3cccc(Cl)c3)n2c1	.	.	.	8	-29	.	.	.	.	.
Cc1ccc(NC(=O)c2ncn(CCCNCCCc3ccccc3)n2)cc1C	.	.	.	12	-12	.	.	.	.	.
CSc1nc2ccc3nc(NC(=O)c4ccccc4)sc3c2s1	84*	-7	46*	2	-12	-15	79*	-13	95*	11
SMILES	OX1R antag-1	GPR7 antag	OX1R antag-2	TAAR1 agonist	TAAR1 antagonist	CHO parental Ca	OX1R Fluo8 conf	CHO Ca counter	OX1R HTRF confirm	CHO-K1 HTRF
c1ccc2nc(-c3nc4ccccc4o3)ccc2c1	97*	-3	24	11	-9	-21	46*	-8	98*	5
Nc1sc2c(c1C(=O)c1ccccc1)CCCC2	12	-5	-19	-1	-8	-11	.	.	.	.
Cn1c(N)c(C(=O)COC(=O)C2(c3ccc(Cl)cc3)CCCC2)c(=O)n(C)c1=O	5	9	-25	11	8	-18	.	.	.	.
COc1cccc(CN2C(=O)C(C)N(C(=O)c3c(F)cccc3F)c3ccccc32)c1 (configuration not stated)	26	1	33	4	47	22	-2	-4	.	.
Cn1c(CNc2nc(-c3ccccc3)cs2)nnc1SCC(=O)N1CCc2ccccc21	80*	-6	47*	3	0	-14	22	-11	55	2
c1ccc(-c2nc3ccccc3o2)nc1	8	0	-2	0	-9	-5	.	.	.	.
COc1ccc(Cl)cc1C(=O)OCC(=O)NCCNC(=O)COC(=O)c1cc(Cl)ccc1OC	59*	-4	28	5	-19	2	26	42*	71*	1
CCOc1ccc(C(=O)Nc2cccc3cccnc23)cc1	81*	4	66*	1	-22	-12	29*	-8	87*	8
COc1cccc(CN(C)Cc2cc(=O)oc3c(C)c(C)ccc23)c1	.	-18	.	2	13	.	.	.	.	.
O=C(CN1C(=O)/C(=C\c2cccc(Br)c2)Oc2ccccc21)NCC1CCCO1 (configuration not stated)	67*	4	32	-1	-9	-23	79*	-13	90*	1

Bioassay records: PubChem, The Scripps Research Institute Molecular Screening Center
